{"source": "paper PMC5900865", "about": "(Clinical Pharmacology in Drug Development, 2017)", "assay_type_in_all_cases": "in vivo, human", "key": {"healthy adult men": {"system": "healthy adult men", "test": "Study 3 safety evaluation", "settings": "single 10 mg"}, "[1]": {"test": "Study 2 single-dose pharmacokinetics in elderly adults", "settings": "for AUC(0-inf) / Cmax / Tmax: human, plasma, oral, 10 mg; for T1/2 / Fe0–120, fraction excreted: single 10 mg; for T1/2: fasted; for Fe0–120, fraction excreted: urine 0 to 120 hours", "outline": "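Elderly men and women (65–85 y) received a single oral 10 mg dose, fasted, in the morning. Plasma vortioxetine and metabolites were assayed by HPLC-MS/MS after liquid–liquid extraction. Urine was pooled predose and at 24-h intervals to 120 h. Parameters came from noncompartmental analysis. Below-LLOQ concentrations were entered as zero in means. Tmax is median (min–max).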"}, "[2]": {"test": "Study 1B multiple-dose pharmacokinetics", "outline": "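Men (5, 10, 20 mg) and women (5, 10 mg) were dosed orally, fed, daily for 12 days. Plasma was sampled on day 1 predose to […]. Urine came from the 5 mg cohort predose days 1–16 then in 24-h intervals, and for 10/20 mg on day 12 at 0–24 h. Analysis was by HPLC-MS/MS and noncompartmental.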"}, "[3]": {"settings": "elderly women, n = 7, mean (SD)"}, "[4]": {"settings": "day 12, female, 5 mg daily, n = 5, mean (SD)"}, "[5]": {"settings": "day 12, female, 10 mg daily, n = 6, mean (SD)"}, "[6]": {"settings": "day 12, male, 5 mg daily, n = 6, mean (SD)"}, "[7]": {"settings": "day 12, male, 10 mg daily, n = 6, mean (SD)"}, "[8]": {"settings": "day 12, male, 20 mg daily, n = 6, mean (SD)"}}, "data": [{"compound": "Cc1ccc(Sc2ccccc2N2CCNCC2)c(C)c1", "note": "[Vortioxetine, 1‐[2‐(2,4‐dimethylphenylsulfanyl)phenyl]piperazine]", "values": [{"measurement": "safety profiles, fasted vs fed", "setting": "healthy adult men", "result": "no significant differences in safety profiles"}, {"measurement": "AUC(0-inf)", "setting": "[1]; female", "result": 305, "unit": "ng·h/mL"}, {"measurement": "Cmax", "setting": "[1]; female", "result": 4.6, "unit": "ng/mL"}, {"measurement": "Tmax", "setting": "[1]; female", "result": 6, "unit": "h"}, {"measurement": "AUC(0-inf)", "setting": "[1]; male", "result": 378, "unit": "ng·h/mL"}, {"measurement": "Cmax", "setting": "[1]; male", "result": 4.2, "unit": "ng/mL"}, {"measurement": "Tmax", "setting": "[1]; male", "result": 6, "unit": "h"}, {"measurement": "T1/2", "setting": "[1]; elderly men, n = 8, mean (SD)", "result": "85.2 (29.8) h"}, {"measurement": "T1/2", "setting": "[1]; [3]", "result": "63.5 (10.7) h"}, {"measurement": "Fe0–120, fraction excreted", "setting": "[1]; elderly men, n = 8, mean (SD)", "result": "0.0 (0.0) %"}, {"measurement": "Fe0–120, fraction excreted", "setting": "[1]; [3]", "result": "0.0 (0.0) %"}, {"measurement": "time to reach steady state", "setting": "[2]; 5‐ and 20‐mg doses in men and 10‐mg dose in women", "result": "approximately 12 days"}, {"measurement": "steady state of trough plasma concentrations", "setting": "[2]; 10‐mg dose in men and 5‐mg dose in women", "result": "did not reach steady state even after 12 days"}, {"measurement": "clearance at 12 days", "setting": "[2]; both, human, plasma, oral", "result": "333 to 867", "unit": "mL/min"}, {"measurement": "CL/F", "setting": "[2]; day 1, female, 5 mg daily, fed, n = 5, mean (SD)", "result": "22.3 (19.6) L/h"}, {"measurement": "CL/F", "setting": "[2]; day 1, female, 10 mg daily, fed, n = 6, mean (SD)", "result": "99.3 (104.7) L/h"}, {"measurement": "CL/F", "setting": "[2]; day 1, male, 5 mg daily, fed, n = 6, mean (SD)", "result": "30.6 (9.4) L/h"}, {"measurement": "CL/F", "setting": "[2]; day 1, male, 10 mg daily, fed, n = 6, mean (SD)", "result": "29.1 (12.0) L/h"}, {"measurement": "CL/F", "setting": "[2]; day 1, male, 20 mg daily, fed, n = 6, mean (SD)", "result": "50.4 (17.1) L/h"}, {"measurement": "CL/F", "setting": "[2]; day 12, female, 5 mg daily, fed, n = 5, mean (SD)", "result": "20.2 (9.5) L/h"}, {"measurement": "R(AUC), cumulative ratio of AUC values", "setting": "[2]; [4]", "result": "6.0 (2.0)"}, {"measurement": "R(Cmax), cumulative ratio of Cmax values", "setting": "[2]; [4]", "result": "5.0 (1.5)"}, {"measurement": "CL/F", "setting": "[2]; day 12, female, 10 mg daily, fed, n = 6, mean (SD)", "result": "69.9 (94.8) L/h"}, {"measurement": "R(AUC), cumulative ratio of AUC values", "setting": "[2]; [5]", "result": "5.3 (2.2)"}, {"measurement": "R(Cmax), cumulative ratio of Cmax values", "setting": "[2]; [5]", "result": "3.9 (1.5)"}, {"measurement": "CL/F", "setting": "[2]; day 12, male, 5 mg daily, fed, n = 6, mean (SD)", "result": "33.1 (10.3) L/h"}, {"measurement": "R(AUC), cumulative ratio of AUC values", "setting": "[2]; [6]", "result": "5.2 (1.4)"}, {"measurement": "R(Cmax), cumulative ratio of Cmax values", "setting": "[2]; [6]", "result": "4.4 (1.1)"}, {"measurement": "CL/F", "setting": "[2]; day 12, male, 10 mg daily, fed, n = 6, mean (SD)", "result": "23.8 (4.4) L/h"}, {"measurement": "R(AUC), cumulative ratio of AUC values", "setting": "[2]; [7]", "result": "6.2 (0.9)"}, {"measurement": "R(Cmax), cumulative ratio of Cmax values", "setting": "[2]; [7]", "result": "5.1 (0.6)"}, {"measurement": "CL/F", "setting": "[2]; day 12, male, 20 mg daily, fed, n = 6, mean (SD)", "result": "51.5 (16.6) L/h"}, {"measurement": "R(AUC), cumulative ratio of AUC values", "setting": "[2]; [8]", "result": "3.9 (1.0)"}, {"measurement": "R(Cmax), cumulative ratio of Cmax values", "setting": "[2]; [8]", "result": "3.2 (0.7)"}, {"measurement": "AUC(0-t)", "setting": "[2]; female, human, plasma, oral, 5 mg, AUC0–24, day 1, female, 5 mg daily, fed, n = 5, mean (SD)", "result": 47.1, "unit": "ng·h/mL"}, {"measurement": "AUC(0-t)", "setting": "[2]; female, human, plasma, oral, 5 mg, AUC0–24, day 12, female, 5 mg daily, fed, n = 5, mean (SD)", "result": 284, "unit": "ng·h/mL"}, {"measurement": "half-life", "setting": "[2]; female, human, plasma, oral, 5 mg, T1/2, day 1, female, 5 mg daily, fed, n = 5, mean (SD)", "result": 113, "unit": "h"}, {"measurement": "half-life", "setting": "[2]; female, human, plasma, oral, 5 mg, T1/2, day 12, female, 5 mg daily, fed, n = 5, mean (SD)", "result": 79.8, "unit": "h"}, {"measurement": "AUC(0-t)", "setting": "[2]; female, human, plasma, oral, 10 mg, AUC0–24, day 1, female, 10 mg daily, fed, n = 6, mean (SD)", "result": 53.3, "unit": "ng·h/mL"}, {"measurement": "AUC(0-t)", "setting": "[2]; female, human, plasma, oral, 10 mg, AUC0–24, day 12, female, 10 mg daily, fed, n = 6, mean (SD)", "result": 295, "unit": "ng·h/mL"}, {"measurement": "half-life", "setting": "[2]; female, human, plasma, oral, 10 mg, T1/2, day 1, female, 10 mg daily, fed, n = 6, mean (SD)", "result": 34.2, "unit": "h"}, {"measurement": "half-life", "setting": "[2]; female, human, plasma, oral, 10 mg, T1/2, day 12, female, 10 mg daily, fed, n = 6, mean (SD)", "result": 58, "unit": "h"}, {"measurement": "average time to reach steady state", "setting": "[2]; given a median half‐life of 67 hours", "result": 14, "unit": "days"}, {"measurement": "half-life", "setting": "[2]; human, plasma, oral, median half‐life, as given in the discussion", "result": 67, "unit": "h"}, {"measurement": "AUC(0-t)", "setting": "[2]; male, human, plasma, oral, 5 mg, AUC0–24, day 1, male, 5 mg daily, fed, n = 6, mean (SD)", "result": 31.6, "unit": "ng·h/mL"}, {"measurement": "AUC(0-t)", "setting": "[2]; male, human, plasma, oral, 5 mg, AUC0–24, day 12, male, 5 mg daily, fed, n = 6, mean (SD)", "result": 163, "unit": "ng·h/mL"}, {"measurement": "half-life", "setting": "[2]; male, human, plasma, oral, 5 mg, T1/2, day 1, male, 5 mg daily, fed, n = 6, mean (SD)", "result": 68, "unit": "h"}, {"measurement": "half-life", "setting": "[2]; male, human, plasma, oral, 5 mg, T1/2, day 12, male, 5 mg daily, fed, n = 6, mean (SD)", "result": 58, "unit": "h"}, {"measurement": "AUC(0-t)", "setting": "[2]; male, human, plasma, oral, 10 mg, AUC0–24, day 1, male, 10 mg daily, fed, n = 6, mean (SD)", "result": 71, "unit": "ng·h/mL"}, {"measurement": "AUC(0-t)", "setting": "[2]; male, human, plasma, oral, 10 mg, AUC0–24, day 12, male, 10 mg daily, fed, n = 6, mean (SD)", "result": 432, "unit": "ng·h/mL"}]}]}
